These results are taken from ChEMBL document CHEMBL4130513, “Jozilebomines A and B, Naphthylisoquinoline Dimers from the Congolese Liana Ancistrocladus ileboensis, with Antiausterity Activities against the PANC-1 Human Pancreatic Cancer Cell Line” (J Nat Prod, 2017).

Activity calls are given as the source filed them. No cut-off for these calls is given here.

The subject of data set [1] is PANC-1. The data set can be described thus: Antiausteritic activity against human PANC1 cells in nutrient-deprived medium measured after 24 hrs by WST8 assay. The class given is functional. A digest of the protocol: (§1)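 PANC-1 cells seeded at 1.5 × 10^4/well, attached 24 h in DMEM at 37 °C, 5% CO2. After two PBS washes, exposed to serially diluted samples in nutrient-rich DMEM or nutrient-deprived medium (pH 7.4) for 24 h. Then WST-8 (10% in DMEM) for 3 h, A450 read. Viability is relative to control and blank wells. PC50 is the concentration killing 50% of cells preferentially in NDM.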
A general note: Tetrazolium dyes change colour on reduction, which living cells bring about.

A further data set deals with HeLa. The data set can be described thus: Cytotoxicity against human HeLa cells assessed as reduction in cell viability after 72 hrs by CCK8 assay. Type of data set: functional, cell-based. A digest of the protocol: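 HeLa cells (DMEM, 10% FBS) plated at 2 × 10^3/well and attached 24 h at 37 °C, 5% CO2. After a PBS wash, serially diluted samples in DMEM were added for 72 h, with paclitaxel as positive control. Cells were washed, given 10% WST-8 (CCK-8) in DMEM for 3 h, and A450 was read. Viability was taken from three-well means, corrected against blank and control.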

Data set [2] relates to Trypanosoma brucei rhodesiense. The data set can be described thus: Antitrypanosomal activity against Trypanosoma brucei rhodesiense bloodstream forms after 72 hrs by alamar blue staining based fluorescence assay. The class given is functional, organism-based. A general note: The colour change of resazurin is a common sign of viable cells or microbes.
The next data set has as its system Trypanosoma cruzi. The data set can be described thus: Antitrypanosomal activity against Trypanosoma cruzi trypomastigote forms infected in rat L6 cells after 96 hrs by CPRG/Nonidet substrate based photometric method. The class given is functional, organism-based.
Another data set deals with Plasmodium falciparum. Put plainly: Antiplasmodial activity against Plasmodium falciparum NF54 assessed as reduction in [3H]hypoxanthine incorporation pretreated for 48 hrs followed by [3H]hypoxanthine addition measured after 24 hrs by liquid scintillation counting method. Type of data set: functional, organism-based.
Another data set deals with L6. The data set can be described thus: Cytotoxicity against rat L6 cells after 72 hrs by alamar blue staining based fluorescence assay. The class given is cell-based.
The test system of data set [3] is PANC-1. Put plainly: Cytotoxicity against human PANC1 cells in DMEM measured after 24 hrs by WST8 assay. The class given is cell-based. The note with it: panc-1, 24 h. The gist of the method: as §1
Data set [4] is described as follows: Selectivity index, ratio of IC50 for rat L6 cells to IC50 for Plasmodium falciparum NF54. The class given is toxicity.
The next data set concerns Leishmania donovani. Put plainly: Antileishmanial activity against Leishmania donovani amastigote forms after 72 hrs by alamar blue staining based fluorescence assay. Type of data set: functional, organism-based.
For data set [5], the system named is PANC-1. Put plainly: Inhibition of colony formation in human PANC1 cells pretreated for 24 hrs followed by compound washout measured after 10 days by crystal violet staining based assay. The class given is functional, cell-based. The gist of the method: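 PANC-1 cells plated at 500/well in DMEM and attached 24 h at 37 °C, 5% CO2. Exposed 24 h to compound (1.25 and 2.5 μM) in DMEM or to DMEM alone. Washed with PBS, then grown 10 d in fresh DMEM. Fixed with 4% formaldehyde and stained with crystal violet for 10 min. Colony area quantified; three independent experiments.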

Data set [6] has as its system PANC-1. Put plainly: Induction of morphological changes in human PANC1 cells assessed as disintegration of cell organelles at 5 uM after 24 hrs by ethidium bromide/acridine orange staining based microscopic analysis. The class given is functional. A digest of the protocol: (§2)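 PANC-1 cells seeded at 1 × 10^6 per well and attached 24 h. After two PBS washes, treated in NDM with vehicle or 5 μM compound for 24 h. EB/AO dye mix (100 μg mL−1 each in PBS) added for 5 min. Imaged by phase contrast and red/green fluorescence at 20× objective.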

Data set [7] concerns PANC-1. Put plainly: Induction of morphological changes in human PANC1 cells assessed as cell membrane rupture at 5 uM after 24 hrs by ethidium bromide/acridine orange staining based microscopic analysis. Type of data set: functional. The gist of the method: as §2

Consider `COc1cc(C[C@H]2C(=O)OC[C@@H]2Cc2ccc(OC)c(OC)c2)ccc1O` [ARCTIGENIN], for which, in the data set on PANC-1 [1], the PC50 came to 0.83 µM.
Take `COc1cc(C)c(-c2ccc3c(c2O)[C@@H](C)N[C@H](C)C3)c2ccc(-c3c(C)c(-c4ccc5c(c4O)[C@@H](C)N[C@H](C)C5)c4cccc(OC)c4c3O)c(O)c12` (atropisomer, axis not shown) [listing 1 of 2 here]: the concentration for half-maximal inhibition (IC50) was determined as 1.08 µM with HeLa (Homo sapiens, HeLa, 72 h); 0.732 µM in [2] (Trypanosoma brucei, 72 h); 23.8 µM in the data set with Trypanosoma cruzi (l6); 0.043 µM in the data set with Plasmodium falciparum; 6.85 µM with L6 (Rattus norvegicus, L6, 72 h); 89.7 µM in the data set on Leishmania donovani (Leishmania donovani, 72 h). In the data set on PANC-1 [3], the Activity result is “Non-Toxic”. In addition, the PC50 in the data set with PANC-1 [1] amounted to 2.24 µM. Moreover, the “Ratio IC50” value in data set [4] is 160.
On to `COc1cc(C)c(-c2ccc3c(c2O)[C@@H](C)N[C@H](C)C3)c2ccc(-c3c(C)c(-c4ccc5c(c4O)[C@@H](C)N[C@H](C)C5)c4cccc(OC)c4c3O)c(O)c12` (single isomer, unassigned; atropisomer 2) [listing 1 of 2 here], for which the inhibition result in the data set with PANC-1 [5] was “Dose-dependent effect”. The Activity result in the data set with HeLa and in the data set on PANC-1 [1] was “Dose-dependent effect” in each case. Besides, the outcome in the data set with PANC-1 [6] and with PANC-1 [7] was Active.
On to `COc1cc(C)c(-c2ccc3c(c2O)[C@@H](C)N[C@H](C)C3)c2ccc(-c3c(C)c(-c4ccc5c(c4O)[C@@H](C)N[C@H](C)C5)c4cccc(OC)c4c3O)c(O)c12` (single isomer, unassigned; atropisomer 2) [listing 2 of 2 here], for which the IC50 was determined as 0.68 µM with HeLa (hela); 1.03 µM in [2]; 21.9 µM in the data set with Trypanosoma cruzi (Trypanosoma cruzi, L6, 96 h); 0.102 µM with Plasmodium falciparum; 5.33 µM in the data set on L6 (l6); 55.8 µM with Leishmania donovani. Moreover, the PC50 with PANC-1 [1] worked out at 0.87 µM. For the same molecule, in data set [4], the “Ratio IC50” value worked out at 52.3.
Consider `COc1cc(C)c(-c2ccc3c(c2O)[C@@H](C)N[C@H](C)C3)c2ccc(-c3c(C)c(-c4ccc5c(c4O)[C@@H](C)N[C@H](C)C5)c4cccc(OC)c4c3O)c(O)c12` (atropisomer, axis not shown) [listing 2 of 2 here], for which the inhibition entry in the data set on PANC-1 [5] is “Dose-dependent effect”. Moreover, the Activity entry with HeLa and in the data set with PANC-1 [1] was “Dose-dependent effect” in each case. Further, the outcome with PANC-1 [6] and in the data set with PANC-1 [7] was Active.

As usually defined, the IC50 is the point on the concentration scale where inhibition reaches its midpoint.
